Assay results taken from ChEMBL document CHEMBL1122590, “Dibenz[b,e]oxepinalkanoic acids as nonsteroidal antiinflammatory agents. 4. Synthesis and evaluation of 4-(4,10-dihydro-10-oxothieno[3,2-c] [1]benzoxepin-8-yl)butanol and -butyric acid and related derivatives” (1984).

Legend:
Rattus norvegicus [1] = assay: Ability to inhibit Carrageenan-induced paw edema in rat administered per orally; type: functional; settings: for ED50: po
How it was run: (§1)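 Male Wistar rats, 130-200 g, groups of 7-10, fasted overnight with water available. Oral dosing in 10 mL/kg of aqueous Tween 80 suspension (oils in emulphor/alcohol/water 1:1:8) at 1, 2 and/or 4 h before subplantar injection of 0.1 mL of 1% carrageenan into left hind paw. Paw volume by mercury displacement at 0 and 3 h; % edema inhibition vs vehicle; ED50 by linear regression from at least three doses.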

Mus musculus [2] = assay: Ability to inhibit phenylquinone induced writhing in mouse at dose 25 mg/Kg administered per orally; settings: po
Rattus norvegicus [3] = assay: Ability to inhibit Carrageenan-induced paw edema in rat at dose 20 mg/Kg administered per orally; type: functional; settings: po; how it was run: as §1
Mus musculus [4] = assay: Ability to inhibit phenylquinone induced writhing in mouse administered per orally; settings: po
Rattus norvegicus [5] = assay: Ability to inhibit Carrageenan-induced paw edema in rat at a dose of 20 mg/kg administered per orally; type: functional; settings: route oral; how it was run: as §1
Rattus norvegicus [6] = assay: Ability to inhibit gastric irritation in rat administered per orally; type: functional; settings: Stomach, po
How it was run: (§2)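 Groups of 10 male Wistar rats, 150-175 g, fasted 48 h with water available, dosed orally (10 mL/kg vehicle as Tween 80 suspension or emulphor/alcohol/water). Time course: sacrifice at 3, 5 and 7 h. Stomachs and intestines examined; any erosion, ulcer or perforation scored ulcerogenic. Four doses at peak time; ED50 = dose giving irritation in 50% of animals, by linear regression.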

Mus musculus [7] = assay: Ability to inhibit phenylquinone induced writhing in mouse administered perorally; settings: po
Rattus norvegicus [8] = assay: Ability to inhibit Carrageenan-induced paw edema in rat administered perorally; type: functional; settings: po; how it was run: as §1
Mus musculus [9] = assay: Ability to inhibit phenylquinone induced writhing, in mouse at dose 25 mg/Kg administered per orally; settings: po
Rattus norvegicus [10] = assay: Ability to inhibit gastric irritation in rat at dose 400 mg/Kg administered per orally; type: functional; settings: Stomach, po; how it was run: as §2
Rattus norvegicus [11] = assay: Ability to inhibit gastric irritation in rat administered perorally; type: functional; settings: Stomach, po
How it was run: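 Male Wistar rats, 150-175 g, groups of 10, fasted 48 h (water ad libitum), dosed orally (10 mL/kg) as aqueous Tween 80 suspension or emulphor/alcohol/water (1:1:8) for oils; controls got vehicle. Time response: sacrificed at 3, 5 and 7 h. Dose-response at peak time with four doses. Stomach and intestine lesions (erosion, ulcer, perforation) scored. ED50 is the dose irritating 50% of rats, by linear regression; otherwise % at stated dose.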

For O=C(O)CCCc1ccc2c(c1)C(=O)c1sccc1CO2, the Inhibition (Rattus norvegicus [1]) was 38% and the inhibition in vivo at 25 mg/kg (Mus musculus [2]) was 94%.
O=C1c2cc(CCO)ccc2OCc2ccsc21 showed an inhibition in vivo at 20 mg/kg (Rattus norvegicus [3]) of 62% and an ED50 (Mus musculus [4]) of 19.7 mg/kg.
Work on COC(=O)CCCc1ccc2c(c1)C(=O)c1sccc1CO2 yielded an ED50 (Mus musculus [4]) of 10.8 mg/kg.
COC(=O)COC(=O)Cc1ccc2c(c1)C(=O)c1sccc1CO2 gave an inhibition in vivo at 20 mg/kg (Rattus norvegicus [5]) of 43% and an ED50 (Mus musculus [4]) of 1.5 mg/kg.
With CCOC(=O)CCCc1ccc2c(c1)C(=O)c1sccc1CO2 the inhibition in vivo at 20 mg/kg (Rattus norvegicus [5]) was 40% and the ED50 (Mus musculus [4]) was 8.2 mg/kg.
With CC(=O)OCCCCc1ccc2c(c1)C(=O)c1sccc1CO2 the inhibition in vivo at 20 mg/kg (Rattus norvegicus [3]) was 38% and the ED50 (Mus musculus [4]) was 5.8 mg/kg.
Compound CC1(C)COC(Cc2ccc3c(c2)C(=O)c2sccc2CO3)=N1 has an inhibition in vivo at 20 mg/kg (Rattus norvegicus [3]) of 49% and an ED50 (Mus musculus [4]) of 7.2 mg/kg.
O=C(O)Cc1ccc2c(c1)C(=O)c1sccc1CO2 gave an ED50 (Rattus norvegicus [1]) of 3.4 mg/kg, an ED50 (Rattus norvegicus [6]) of 33.7 mg/kg and an ED50 (Mus musculus [4]) of 3.1 mg/kg.
O=C1c2cc(CCCCOC(=O)C(F)(F)F)ccc2OCc2ccsc21 showed an ED50 (Mus musculus [7]) of 9.1 mg/kg and an ED50 (Rattus norvegicus [8]) of 16.5 mg/kg.
CC(C)OC(=O)CCCc1ccc2c(c1)C(=O)c1sccc1CO2 gave an inhibition in vivo at 20 mg/kg (Rattus norvegicus [5]) of 44% and an ED50 (Mus musculus [4]) of 8.5 mg/kg.
CC(=O)OCCc1ccc2c(c1)C(=O)c1sccc1CO2 was tested, and the ED50 (Rattus norvegicus [1]) was 11.4 mg/kg, the ED50 (Rattus norvegicus [6]) was 175 mg/kg and the inhibition in vivo at 25 mg/kg (Mus musculus [9]) was 52%.
CCC(=O)OCCc1ccc2c(c1)C(=O)c1sccc1CO2 was tested, and the inhibition in vivo at 20 mg/kg (Rattus norvegicus [3]) was 35% and the inhibition in vivo at 25 mg/kg (Mus musculus [9]) was 22%.
CC(C)(CO)NC(=O)Cc1ccc2c(c1)C(=O)c1sccc1CO2 gave an inhibition in vivo at 20 mg/kg (Rattus norvegicus [3]) of 21% and an inhibition in vivo at 25 mg/kg (Mus musculus [9]) of 19%.
O=C1c2cc(CCCCO)ccc2OCc2ccsc21 was tested, and the ED50 (Rattus norvegicus [1]) was 8.6 mg/kg, the inhibition in vivo at 400 mg/kg (Rattus norvegicus [10]) was 40% and the ED50 (Mus musculus [4]) was 7.4 mg/kg.
CC(C)(C)OC(=O)CCCc1ccc2c(c1)C(=O)c1sccc1CO2 showed an inhibition in vivo at 20 mg/kg (Rattus norvegicus [5]) of 49% and an inhibition in vivo at 25 mg/kg (Mus musculus [9]) of 93%.
Compound COc1ccc2c(c1)c(CC(=O)O)c(C)n2C(=O)c1ccc(Cl)cc1 [INDOMETHACIN] has an ED50 (Rattus norvegicus [11]) of 1.8 mg/kg, an ED50 (Mus musculus [7]) of 0.7 mg/kg and an ED50 (Rattus norvegicus [8]) of 4.4 mg/kg.
